Measurements as given in ChEMBL document CHEMBL1124576 (J Med Chem, 1989).

What was measured:
[1] = ratio of Oral and Intravenous inhibitory concentrations against reversal of clonidine-induced Mydriasis in rat was evaluated; format: functional
In short: (§1)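 Rats given clonidine to induce mydriasis; test agent dosed iv or orally. Pupillary diameter measured 10 min after dosing. Value is the dose […] that reduces pupil diameter to 50% of the clonidine-induced maximum. Means of five determinations, SD under 10%. Ratio is oral over iv dose.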

[2] = test system: Rattus norvegicus; assay: Reversal clonidine-induced mydriasis in rat, after oral administration; format: functional; conditions: read-out: ID50 (the source's name); in short: as §1
[3] = organism: Oryctolagus cuniculus; assay: Inhibition of phenylephrine-induced contraction of the rabbit aorta as a measure of functional alpha-1-adrenoceptor antagonism; conditions: read-out: pA2 (converted)
In short: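 Rabbit aorta contracted with phenylephrine; alpha1 antagonism read as reversal of the contraction, expressed as pA2. Means of at least three separate determinations.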

[4] = target: T1, Adrenergic receptor alpha-1 (Rattus norvegicus, UniProt P15823+P23944+P43140); assay: Binding affinity against alpha-1 adrenergic receptor in rat cerebral cortical membrane, determined using [3H]prazosin as the radioligand
T1 sequence (P15823 whole entry): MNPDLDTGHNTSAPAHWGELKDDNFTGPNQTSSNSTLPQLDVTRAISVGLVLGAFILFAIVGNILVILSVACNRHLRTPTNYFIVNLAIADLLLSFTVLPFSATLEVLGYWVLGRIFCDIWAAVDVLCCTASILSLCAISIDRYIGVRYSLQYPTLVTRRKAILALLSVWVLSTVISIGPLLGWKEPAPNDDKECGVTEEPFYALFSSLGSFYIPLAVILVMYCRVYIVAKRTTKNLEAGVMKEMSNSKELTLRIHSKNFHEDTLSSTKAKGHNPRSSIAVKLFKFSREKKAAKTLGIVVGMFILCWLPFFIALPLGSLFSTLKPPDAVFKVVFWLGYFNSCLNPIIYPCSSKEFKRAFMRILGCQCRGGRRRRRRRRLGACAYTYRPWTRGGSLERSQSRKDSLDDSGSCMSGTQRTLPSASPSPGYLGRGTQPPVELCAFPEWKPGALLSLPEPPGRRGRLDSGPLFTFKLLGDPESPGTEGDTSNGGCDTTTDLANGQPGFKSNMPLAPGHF
T1 sequence (P23944 whole entry): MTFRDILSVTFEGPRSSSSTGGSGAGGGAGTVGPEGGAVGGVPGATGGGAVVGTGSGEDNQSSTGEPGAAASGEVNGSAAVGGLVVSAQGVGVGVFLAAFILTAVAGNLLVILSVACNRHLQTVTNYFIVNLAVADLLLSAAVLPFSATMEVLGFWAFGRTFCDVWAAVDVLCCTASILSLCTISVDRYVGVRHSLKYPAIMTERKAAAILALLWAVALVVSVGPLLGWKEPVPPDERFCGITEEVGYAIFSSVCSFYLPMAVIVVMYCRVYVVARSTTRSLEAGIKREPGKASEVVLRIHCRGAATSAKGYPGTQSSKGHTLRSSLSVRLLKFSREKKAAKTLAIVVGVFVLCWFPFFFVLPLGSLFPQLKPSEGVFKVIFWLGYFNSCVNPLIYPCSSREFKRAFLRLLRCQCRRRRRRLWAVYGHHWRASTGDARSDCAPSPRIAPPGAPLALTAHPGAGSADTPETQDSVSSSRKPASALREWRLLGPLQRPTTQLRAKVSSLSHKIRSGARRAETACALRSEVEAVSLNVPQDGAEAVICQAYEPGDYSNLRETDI
T1 sequence (P43140 whole entry): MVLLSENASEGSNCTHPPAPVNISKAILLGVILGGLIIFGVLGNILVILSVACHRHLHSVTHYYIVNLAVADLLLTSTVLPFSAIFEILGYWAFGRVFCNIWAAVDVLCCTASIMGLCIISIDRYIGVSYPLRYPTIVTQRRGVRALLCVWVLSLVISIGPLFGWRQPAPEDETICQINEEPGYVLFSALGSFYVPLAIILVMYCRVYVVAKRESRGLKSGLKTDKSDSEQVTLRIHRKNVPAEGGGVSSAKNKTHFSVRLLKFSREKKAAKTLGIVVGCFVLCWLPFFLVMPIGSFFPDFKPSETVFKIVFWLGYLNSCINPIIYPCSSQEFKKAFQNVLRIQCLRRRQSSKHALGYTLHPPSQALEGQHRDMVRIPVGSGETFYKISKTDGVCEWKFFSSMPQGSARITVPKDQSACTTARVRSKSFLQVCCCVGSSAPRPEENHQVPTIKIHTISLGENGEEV

[5] = target: T2, Adrenergic receptor alpha-2 (Rattus norvegicus, UniProt P22086+P19328+P22909); assay: Binding affinity against alpha-2 adrenergic receptor in rat cerebral cortical membrane, determined using [3H]- yohimbine as the radioligand.
T2 sequence (P22086 whole entry): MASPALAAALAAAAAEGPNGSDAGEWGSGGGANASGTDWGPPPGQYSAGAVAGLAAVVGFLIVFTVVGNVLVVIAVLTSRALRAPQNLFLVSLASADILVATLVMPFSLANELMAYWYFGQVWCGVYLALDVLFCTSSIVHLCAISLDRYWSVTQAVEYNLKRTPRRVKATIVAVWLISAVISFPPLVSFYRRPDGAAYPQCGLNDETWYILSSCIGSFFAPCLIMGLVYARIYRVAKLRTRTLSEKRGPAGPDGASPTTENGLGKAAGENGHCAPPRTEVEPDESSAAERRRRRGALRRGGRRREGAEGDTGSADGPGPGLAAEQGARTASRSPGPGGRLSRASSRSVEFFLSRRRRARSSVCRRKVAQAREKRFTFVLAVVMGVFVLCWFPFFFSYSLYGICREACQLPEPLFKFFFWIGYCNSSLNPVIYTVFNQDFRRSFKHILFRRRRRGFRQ
T2 sequence (P19328 whole entry): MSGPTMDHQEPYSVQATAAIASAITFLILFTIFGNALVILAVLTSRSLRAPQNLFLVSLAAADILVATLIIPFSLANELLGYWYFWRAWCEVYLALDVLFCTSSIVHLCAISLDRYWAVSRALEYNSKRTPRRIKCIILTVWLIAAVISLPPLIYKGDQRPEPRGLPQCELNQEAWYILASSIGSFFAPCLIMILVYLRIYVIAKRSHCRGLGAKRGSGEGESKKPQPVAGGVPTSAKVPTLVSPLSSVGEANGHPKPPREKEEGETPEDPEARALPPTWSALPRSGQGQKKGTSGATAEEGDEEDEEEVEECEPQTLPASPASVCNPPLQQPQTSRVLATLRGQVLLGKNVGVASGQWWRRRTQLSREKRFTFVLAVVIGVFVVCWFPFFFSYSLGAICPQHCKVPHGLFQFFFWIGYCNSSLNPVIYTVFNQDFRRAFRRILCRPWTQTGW
T2 sequence (P22909 whole entry): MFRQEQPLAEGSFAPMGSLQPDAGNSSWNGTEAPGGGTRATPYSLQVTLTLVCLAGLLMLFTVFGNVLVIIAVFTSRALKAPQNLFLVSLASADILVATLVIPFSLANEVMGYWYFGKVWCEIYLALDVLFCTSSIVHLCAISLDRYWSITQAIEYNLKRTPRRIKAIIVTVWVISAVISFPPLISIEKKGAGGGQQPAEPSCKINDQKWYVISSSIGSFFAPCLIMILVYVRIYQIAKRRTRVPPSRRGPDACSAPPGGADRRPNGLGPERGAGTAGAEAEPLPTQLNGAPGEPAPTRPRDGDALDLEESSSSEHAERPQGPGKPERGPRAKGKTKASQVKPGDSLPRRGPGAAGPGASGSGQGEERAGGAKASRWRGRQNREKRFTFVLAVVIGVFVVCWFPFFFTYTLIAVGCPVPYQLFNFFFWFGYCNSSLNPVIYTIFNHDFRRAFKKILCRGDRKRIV

[6] = target: Adrenergic receptor alpha-2 (Cavia porcellus); assay: Ability to reverse inhibitory effects of UK-14304 on the contraction of guinea pig ileum as a measure of alpha-2 adrenergic receptor antagonism.
[7] = Antilog of pA2 (Uk14304) minus PA2 (Phenylephrine) was expressed as selectivity; format: functional
In short: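 Guinea pig ileum contracted by field stimulation; alpha2 antagonism read as reversal of the inhibitory effect of UK-14304 on the contraction, expressed as pA2. Selectivity index is the antilog of pA2 (UK-14304) minus pA2 (phenylephrine). Means of at least three separate determinations.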

[8] = test system: Rattus norvegicus; assay: Reversal of clonidine-induced mydriasis in rat, after intravenous administration; format: functional; conditions: read-out: ID50 (the source's name); in short: as §1
[9] = Antilog of pKi [3H]yohimbine minus PKi [3H]-prazosin was expressed as selectivity
[10] = Antilog of pKi [3H]-yohimbine minus pKi [3H]prazosin.
[11] = test system: Rattus norvegicus; assay: Beta-adrenoceptor binding density by administering 0.5 mg/kg (once daily for 14 days) in rats; format: functional
In short: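 Rats dosed 0.5 mg/kg once daily for 14 days. Cortical beta-adrenoceptor density measured as Bmax, fmol [3H]dihydroalprenolol bound per mg protein, and compared with untreated controls.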

| SMILES | Log Ki [4] | Log Ki [5] | pA2 [6] | Selectivity [9] | Selectivity [10] | Ratio [1] | ED50 [2] | Kb [3] | Selectivity [7] | ED50 [8] | Bmax [11] |
| --- | --- | --- | --- | --- | --- | --- | --- | --- | --- | --- | --- |
| COc1ccc2c(c1)CCN1CC3CCCN(S(C)(=O)=O)C3CC21 (stereo unspecified) | -4.99 | -9.18 | 9.7 | 15000 |  | 16.2 | 0.21 mg/kg | > 1 µM | > 4000 | 0.013 mg/kg |  |
| c1ccc2c(c1)OCC(C1=NCCN1)O2 (stereo unspecified) [IDAZOXAN] |  |  |  |  |  |  | 1.2 mg/kg |  |  | 0.017 mg/kg |  |
| COC(=O)[C@@H]1[C@H]2C[C@H]3c4[nH]c5ccccc5c4CCN3C[C@@H]2CC[C@@H]1O [YOHIMBINE] |  |  |  |  |  |  | 2.8 mg/kg |  |  | 0.185 mg/kg |  |

The next lines start with results.

| Log Ki [4] | Log Ki [5] | pA2 [6] | Selectivity [9] | Selectivity [10] | SMILES | Ratio [1] | ED50 [2] | Kb [3] | Selectivity [7] | ED50 [8] | Bmax [11] |
| --- | --- | --- | --- | --- | --- | --- | --- | --- | --- | --- | --- |
| > -5 | -6.32 | 6.5 | > 50 | > 50 | COc1ccc2c(c1)CCN1C[C@@H]3CCCN(S(C)(=O)=O)[C@H]3C[C@H]21 |  | > 10 mg/kg | 10 µM |  | > 10 mg/kg |  |
| -5.29 | -9.45 | 9.7 | 15000 |  | COc1ccc2c(c1)CCN1C[C@H]3CCCN(S(C)(=O)=O)[C@@H]3C[C@@H]21 | 14.6 | 0.095 mg/kg | 0.794 µM | 4000 | 0.0065 mg/kg | 57 fmol/mg |
